Screening results (PubChem)
M1 antag – M1 muscarinic receptor (rat) antagonism. P08482. CHO-M1 cells, Fluo-4 calcium, ACh EC80 antagonist mode; hits give low values. B-score at 10 µM. hit rate 3.4% among 64,000. AID 628;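 active means calcium fluorescence response, raw or row-and-column corrected B-score, differing from the plate sample mean either way at a set confidence level, mostly lower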
Target sequence (P08482 whole entry, looked up): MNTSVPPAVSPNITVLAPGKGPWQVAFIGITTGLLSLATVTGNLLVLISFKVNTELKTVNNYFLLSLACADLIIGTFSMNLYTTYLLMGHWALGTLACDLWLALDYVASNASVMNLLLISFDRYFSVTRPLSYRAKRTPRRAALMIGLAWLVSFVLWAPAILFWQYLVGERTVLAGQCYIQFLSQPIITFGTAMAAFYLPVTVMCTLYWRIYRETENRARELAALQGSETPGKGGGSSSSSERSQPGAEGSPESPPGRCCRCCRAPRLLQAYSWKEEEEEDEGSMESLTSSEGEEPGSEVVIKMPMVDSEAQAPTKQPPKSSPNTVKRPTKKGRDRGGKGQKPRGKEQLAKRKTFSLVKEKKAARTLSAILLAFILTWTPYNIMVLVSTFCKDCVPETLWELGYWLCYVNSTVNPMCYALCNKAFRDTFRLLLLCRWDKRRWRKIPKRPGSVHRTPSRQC
hDAT+cocaine – modulates human dopamine transporter uptake under cocaine | Q01959 | LLC-PK1 hDAT cells, [14C]-dopamine uptake with cocaine IC80; actives deviate in either direction | B-score at 10 µM | hit rate 1.3% among 110,000 | AID 449768;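 active means Z score or B-score, a plate-position-corrected score, falls beyond the plate's 99.7% confidence bounds, in either direction; inactive means both scores lie inside the 99.7% bounds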;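 further: scored against the spread of the other compound wells on the same plate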
HEK293 NFkB inh – lowers PMA/ionomycin-induced NF-kB signal in HEK293 cells. HEK-293 NF-kB luciferase reporter, luminescence. inhibition, % at 3 µM. hit rate 0.21% among 62,000. AID 465;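 active means inhibition above the mean of all tested compounds plus 3 SD, cut at about 40% in these data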;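 further: 0% = stimulated DMSO wells and 100% = 10 µM reference inhibitor 5653914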
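Timing: 1 h pretreatment, 16 h stimulation, 37 °C; system: HEK-293 cells with stable firefly luciferase reporter driven by four HIV NF-kB elements; doses: 3 µM once, 0.30% DMSO; measured by: luciferase luminescence; control set: DMSO and 10 µM reference inhibitor; repeats: single test; reagent: PMA plus ionomycin mix as NF-kB-activating stimulus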
M1 ag – activates the M1 muscarinic receptor; CHO-M1 cells, Fluo-4 calcium fluorescence, agonist mode; hits give high values; B-score at 10 µM; hit rate 3% among 64,000; AID 626;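 active means fluorescence rise, raw or as B-score row- and column-corrected plate score, outside the 99.7% band of its plate's samples, either direction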
D1 allo mod – D1 dopamine receptor (human) allosteric modulation. B-score at 10 µM. P21728. hit rate 5.9% among 58,000. HEK293 D1, CRE-luciferase, dopamine EC30 potentiation; actives deviate in either direction;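 active means luminescence count or its row- and column-corrected plate score outside the 99.7% band of the plate's sample wells, on either side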
Jurkat viability – cytotoxic compounds reducing Jurkat cell viability; AID 463; Jurkat E6.1 viability, ATP luminescence, 48 h; hit rate 1.2% among 56,000; inhibition, % at 4 µM;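 active means inhibition above the mean inhibition of all tested compounds plus 3 SD, cut at about 28% in these data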
M1 agonist conf – confirmation of rat M1 muscarinic receptor agonists | CHO-M1 cells, Fluo-4 calcium fluorescence, agonist mode; actives lie on both sides | fluorescence change (max-min) at 10 µM | hit rate 19% among 1,700 | shares compounds with M1 ag;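 active means fluorescence change differs from the solvent-only DMSO control mean at a set confidence level in both duplicate runs; inconclusive means differs from solvent-only control mean in just one of two runs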;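 further: an EC20 dose of acetylcholine follows compound addition during the same imaging run; raw fluorescence intensity difference in instrument units with no normalization to controls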
M4 agonist ctr – rat M4 muscarinic agonism, M1 counter-screen; shares compounds with M1 ag; CHO M4/Gqi5 cells, Fluo-4 calcium fluorescence, agonist mode; actives lie on both sides; fluorescence change (max-min) at 10 µM; hit rate 9% among 1,700; AID 1741;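 active means fluorescence change differing from the plate's solvent-only control wells at 99.7% confidence in both duplicates, whether higher or lower; inconclusive means differs from solvent controls in only one of two duplicates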
An asterisk follows results filed as active; ? = inconclusive; nt = no result shown. Only some compounds are listed: those with a hit (about 7.6% of all), similar ones and a draw of the others.

SMILES | M1 antag | hDAT+cocaine | HEK293 NFkB inh | M1 ag | D1 allo mod | Jurkat viability | M1 agonist conf | M4 agonist ctr
O=C(CC(=O)NC1CCCCC1)N/N=C/c1cccc2ccccc12 | nt | -0.31 | nt | nt | nt | nt | nt | nt
COc1ccc2nc(N3CCCC3)c(C#N)cc2c1 | -1.2 | 1.5 | 18 | 92* | 2.8 | 6 | 1016* | 1175*
Cc1ccc(-n2ncc3c(NCc4ccco4)ncnc32)c(C)c1 | 0.31 | -0.044 | -7 | 0.72 | -0.79 | 5 | nt | nt
CCc1cc2cccc(C)c2nc1SCC(=O)N1CCN(C(=O)c2ccco2)CC1 | -0.11 | 0.68 | 29 | 2.5* | 1.4 | 1 | -2.2 | -3.5
Cc1noc(C)c1COC(=O)c1ccc(-c2nc3ccccc3s2)s1 | 0.013 | 0.48 | -2 | -0.044 | -1.2 | -1 | nt | nt
CCCCCn1c(SCC#N)nc2cc(C(=O)NC3CCCCC3)ccc2c1=O | 0.4 | nt | 16 | -0.41 | 0.15 | 12 | nt | nt
Cc1c(C(=O)Nc2cccc(Cl)c2)oc2ccc(S(=O)(=O)N3CCC4(CC3)OCCO4)cc12 | -1.3 | 0.44 | 8 | 3.6* | 1.2 | nt | -3.4 | -20
O=C(Cc1ncn[nH]1)NCCc1ccccc1 | -0.65 | -0.026 | -1 | -0.86 | nt | -5 | nt | nt
CSc1cccc(NS(=O)(=O)c2cccs2)c1 | 0.95 | -0.056 | 12 | 2.8* | 1.1 | 3 | -28* | -57
C=CCn1c(=O)/c(=C/c2ccc(O)cc2)s/c1=C(/C#N)c1nnc2n1CCCCC2 | -0.69 | -0.41 | 16 | 43* | 1.9 | -2 | 90* | ?
O=C(C1CCN(c2nnc(-n3cccc3)s2)CC1)N1CCN(Cc2ccc3c(c2)OCO3)CC1 | -1.3 | 0.76 | 13 | -2.6* | -0.07 | 22 | -12 | -62
Cc1cccc(NC(=O)c2cc(NC(=O)c3ccco3)ccc2Cl)n1 | -0.88 | -0.35 | 16 | 2.5* | -0.079 | 6 | 0.72 | -8
CC/C(C)=C1\SC(N2CCN(C(C)=O)CC2)=NC1=O | 0.7 | -1.4 | nt | -0.51 | nt | nt | nt | nt
CCOC(=O)Cc1csc(SCC(=O)c2c(N)n(CC(C)C)c(=O)n(C)c2=O)n1 | -2.9* | -0.76 | 21 | 8.9* | -3.9* | 24 | -2.6 | 14
COCCNC(=O)c1ccccc1NC(=O)C1COc2ccccc2O1 (stereo not drawn) | -0.29 | -0.22 | 3 | 5.7* | 2.1 | nt | -29* | -120*
O=c1cc(-c2ccccc2)c2ccc(O)c(CN3CCCCC3)c2o1 | -0.7 | 0.59 | 3 | -1.3 | -3.1 | 4 | nt | nt
O=C(OCc1nc2ccccc2s1)C1CCN(C2=NS(=O)(=O)c3ccccc32)CC1 | -0.11 | -1.3 | -2 | 4.6* | -0.51 | -2 | ? | -75
CCOC(=O)c1ccc(S(=O)(=O)Nc2cc(C(C)(C)C)no2)cc1 | 0.42 | 2.2 | 5 | 7.6* | 0.5 | -4 | -12 | -16
COC(=O)c1cc(=O)nc2sc(-c3ccccc3)nn12 | 0.0073 | -0.92 | 9 | -0.85 | 0.37 | nt | nt | nt
CCC(C)NC(=O)Cn1c(=O)n(CCCC(=O)NCc2ccccc2Cl)c(=O)c2ccccc21 (stereo not drawn) | nt | -1 | nt | nt | nt | nt | nt | nt
COc1ccc(-c2cn3cccnc3n2)cc1NC(=O)CC(C)C | 0.47 | -0.069 | 16 | 0.1 | -0.94 | nt | nt | nt
CCC(=O)Nc1nnc(-c2ccco2)o1 | -0.057 | -0.88 | 3 | 0.86 | -0.39 | -4 | nt | nt
CN(C)S(=O)(=O)c1cccc(C(=O)OCC(=O)Nc2sccc2C(N)=O)c1 | -3.3* | -0.38 | 13 | 8.8* | -0.93 | 3 | ? | -69*
CCn1c(C)nc2cc(C(=O)OC(C(F)(F)C(F)F)C(F)(F)C(F)F)ccc21 | -0.79* | -0.21 | 9 | 11* | -0.62 | 1 | 2.8 | -51
O=c1cc(CSc2nnc(-c3cccs3)n2Cc2ccccc2)nc2sc3ccccc3n12 | -0.36 | 0.0035 | 23 | 4.2* | -1.5 | 71* | 4.4 | -14
CCN1CCN(CC(=O)N2c3ccccc3CC2C)CC1 (stereo not drawn) | nt | -0.67 | nt | nt | nt | nt | nt | nt
